In brackets after ≈: the same amount, converted by molar mass. Several values for one entry are separate records, joined by “and”; a condition that tells them apart may be missing. Equal entries are not always repeated. Activity calls are given as the source filed them. The rule behind the calls is not given here.
Legend:
microRNA 21 [1] = assay: Displacement of F-neo from premature miRNA21 (unknown origin) by fluorescence assay; format: nucleic-acid assay
microRNA 21 [2] = assay: Displacement of F-neo from premature miRNA21 (unknown origin) at 100 nM by fluorescence assay relative to control; format: nucleic-acid assay
Procedure, shortened: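 Competition fluorescence: pre-miR21 (12.5 nM, annealed 75→25 °C at 1 °C/min) complexed with 100 nM F-neo in 10 mM phosphate, 25 mM KCl, 0.05 mM EDTA, pH 6.5. Test agent added at 100 nM. Emission read at ex 485/em 525 nm. Percent binding = (I−Ic)×100/(Ineo−Ic), referenced to 100 nM kanamycin; duplicate controls.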

MCF7 [3] = assay: Antiproliferative activity against human MCF7 cells assessed as reduction in Ki67 expression at 5 uM incubated for 48 hrs by fluorescence microscopy; format: functional, cell-based
Procedure, shortened: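 MCF7 cells seeded on coverslips (8x10⁴ per well) and grown 24 h at 37 °C, 5% CO₂, then treated 48 h at 5 μM; untreated and kanamycin controls. Fixed in 3% paraformaldehyde, permeabilized with 0.2% Triton X-100, blocked with 0.5% BSA. Stained with anti-Ki67 (1:1000, overnight) and Alexa Fluor 488 secondary (1:2000, 2 h). Nuclear speckles imaged.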

Escherichia coli [4] = assay: Antibacterial activity against Escherichia coli ATCC 25922 assessed as reduction in bacterial growth incubated for 15 to 20 hrs by broth microdilution method; format: functional; details: time 15-20 hrs
Procedure, shortened: (§1)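 MIC by CLSI broth microdilution on exponential-phase cultures, in triplicate. Compound stocks were made at 10× final in 10% DMSO and added to the bacterial suspension (about 3 x 10⁵ cells/mL in cation-adjusted Mueller-Hinton broth). Final concentrations were 2-fold serial dilutions from 50 μM to 0.78 μM. Plates were incubated humidified at 37°C for 15-20 h, growth was read as absorbance at 595 nm, and % inhibition was averaged from the triplicates.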

Staphylococcus aureus [5] = assay: Antibacterial activity against Staphylococcus aureus ATCC 25923 assessed as reduction in bacterial growth incubated for 15 to 20 hrs by broth microdilution method; format: functional; details: time 15-20 hrs; procedure, shortened: as §1
Pseudomonas aeruginosa [6] = assay: Antibacterial activity against Pseudomonas aeruginosa ATCC 27853 assessed as reduction in bacterial growth incubated for 15 to 20 hrs by broth microdilution method; format: functional; details: time 15-20 hrs
Procedure, shortened: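 CLSI broth microdilution on exponential-phase bacteria, ~3 x 10⁵ cells/mL in cation-adjusted Mueller-Hinton broth. Serial 2-fold dilutions give final 50 to 0.78 μM from 10x stocks in 10% DMSO. Incubated 15-20 h at 37°C, humidified. Growth read at 595 nm; percent inhibition averaged from triplicates to give MIC.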

Staphylococcus aureus [7] = assay: Antibacterial activity against methicillin-resistant Staphylococcus aureus ATCC 1960649 assessed as reduction in bacterial growth incubated for 15 to 20 hrs by broth microdilution method; format: functional; details: time 15-20 hrs; procedure, shortened: as §1
Escherichia coli [8] = assay: Antibacterial activity against Escherichia coli ATCC 25922 assessed as reduction in bacterial growth at 64 uM incubated for 15 to 20 hrs by broth microdilution method relative to control; format: functional; details: time 15-20 hrs, read-out: GI
Staphylococcus aureus [9] = assay: Antibacterial activity against Staphylococcus aureus ATCC 25923 assessed as reduction in bacterial growth at 64 uM incubated for 15 to 20 hrs by broth microdilution method relative to control; format: functional; details: time 15-20 hrs, read-out: GI
Pseudomonas aeruginosa [10] = assay: Antibacterial activity against Pseudomonas aeruginosa ATCC 27853 assessed as reduction in bacterial growth at 64 uM incubated for 15 to 20 hrs by broth microdilution method relative to control; format: functional; details: time 15-20 hrs, read-out: GI
Staphylococcus aureus [11] = assay: Antibacterial activity against methicillin-resistant Staphylococcus aureus ATCC 1960649 assessed as reduction in bacterial growth at 64 uM incubated for 15 to 20 hrs by broth microdilution method relative to control; format: functional; details: time 15-20 hrs; for inhibition of growth at 64 µM: read-out: GI
Escherichia coli [12] = assay: Antibacterial activity against Escherichia coli ATCC 25922 assessed as reduction in bacterial growth at 12.5 uM incubated for 15 to 20 hrs by broth microdilution method relative to control; details: time 15-20 hrs
Staphylococcus aureus [13] = assay: Antibacterial activity against Staphylococcus aureus ATCC 25923 assessed as reduction in bacterial growth at 12.5 uM incubated for 15 to 20 hrs by broth microdilution method relative to control; details: time 15-20 hrs
Pseudomonas aeruginosa [14] = assay: Antibacterial activity against Pseudomonas aeruginosa ATCC 27853 assessed as reduction in bacterial growth at 12.5 uM incubated for 15 to 20 hrs by broth microdilution method relative to control; details: time 15-20 hrs
microRNA 21 [15] = assay: Inhibition of premature miRNA-21 (unknown origin) transfected in human MCF7 cells assessed as reduction of maturation of pre-miRNA21 at 5 uM incubated for 48 hrs by qPCR analysis; format: cell-based
Procedure, shortened: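 MCF7 cells treated 48 h at 5 μM, as for the Western blots. Total RNA extracted with TRIzol and DNase-treated; 400-500 ng polyadenylated and reverse-transcribed with oligo(dT) adaptor. SYBR qPCR run in triplicate for mature miR21, normalized to U6 snRNA, fold change by 2^-ΔΔCt.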

microRNA 21 [16] = assay: Inhibition of premature miRNA-21 (unknown origin) transfected in human MCF7 cells assessed as increase in PDCD4 expression at 5 uM incubated for 48 hrs by Western blot analysis; format: cell-based
Procedure, shortened: (§2)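 MCF7 cells seeded at 4x10⁴/well, treated 24 h later at 5 μM for 48 h. Controls: antisense LNA transfected at 50 nM, kanamycin forms, streptomycin, untreated. Lysates (40 µg protein) run on SDS-PAGE and blotted to PVDF. Probed with PDCD4 or PTEN (1:1000) plus GAPDH (1:2000) antibodies overnight at 4 °C, then HRP secondary and ECL; bands quantified as fold change versus controls.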

microRNA 21 [17] = assay: Inhibition of premature miRNA-21 (unknown origin) transfected in human MCF7 cells assessed as increase in PTEN expression at 5 uM incubated for 48 hrs by Western blot analysis; format: cell-based; procedure, shortened: as §2
microRNA 21 [18] = assay: Binding affinity to pre-miRNA21 (unknown origin) by […]; format: nucleic-acid assay
Procedure, shortened: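 Bio-layer interferometry (Octet RED96) with immobilized pre-miR21. Analytes run at 8-128 nM in 10 mM HEPES, 50 mM NaCl, 0.05% Tween20. Association 5 min, dissociation 10 min; regeneration in 50 mM NaOH, 1 M NaCl. KD derived from the binding curves.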

[19] = Cytotoxicity against human MCF7 cells assessed as reduction cell viability at 2.5 to 5 uM incubated for 24 hrs by MTT assay; format: cell-based; details: dose 2.5-5 µM, read-out: INH
Procedure, shortened: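 MTT assay in MCF7 cells seeded at 8000/well and treated 24 h after seeding at 0, 2.5, 5, 7.5 and 10 μM, in triplicate. After 24 h exposure, MTT (0.5 mg/ml) added for 4 h at 37 °C. Crystals dissolved in DMSO and absorbance read at 570 nm to give percent viable cells.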

MCF7 [20] = assay: Antimigratory activity in human MCF7 cells assessed as […] at 5 uM incubated for 48 hrs by imaging analysis relative to control; format: functional
Procedure, shortened: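 MCF-7 cells seeded densely and grown to confluence, then scratched with a pipette tip and washed with PBS. Treated at 5μM alongside an untreated well. Wound images quantified in ImageJ; three biological replicates, error bars ± S.D.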

MCF7 [21] = assay: Inhibition of epithelial-mesenchymal transition in human MCF7 cells increase in E-cadherin expression at 5 uM incubated for 48 hrs by inverted fluorescence microscopy

SMILES | inhibition (microRNA 21 [2]) | inhibition of growth at 64 µM (Escherichia coli [8]) [%] | inhibition of growth at 64 µM (Staphylococcus aureus [9]) [%] | inhibition of growth at 64 µM (Staphylococcus aureus [11]) [%] | growth inhibition (GI) (Escherichia coli [12]) | growth inhibition (GI) (Staphylococcus aureus [13]) | growth inhibition (GI) (Pseudomonas aeruginosa [14]) | inhibition (microRNA 21 [15]) | inhibition (microRNA 21 [16]) | further results
NC[C@H]1O[C@H](O[C@H]2[C@H](O)[C@@H](O[C@H]3O[C@H](CO)[C@@H](O)[C@H](N)[C@H]3O)[C@H](N)C[C@@H]2N)[C@H](O)[C@@H](O)[C@@H]1O [KANAMYCIN] | 107% and 100% | 100 | 100 | 41 |  |  |  |  |  | IC50 (microRNA 21 [1]): 1100 nM; inhibition (MCF7 [3]): inactive; MIC (Escherichia coli [4]): 4 µM (≈ 1.94 µg/mL); MIC (Staphylococcus aureus [5]): 4 µM (≈ 1.94 µg/mL); MIC (Pseudomonas aeruginosa [6]): > 256 µM; MIC (Staphylococcus aureus [7]): > 256 µM; inhibition of growth at 64 µM (Pseudomonas aeruginosa [10]): 11%
C[C@@H](O)[C@H](NC(=O)[C@H](CCCNC(=N)N)NC(=O)CCC(=O)NC[C@H]1O[C@H](O[C@@H]2[C@@H](O)[C@H](O[C@H]3O[C@H](CN)[C@@H](O)[C@H](O)[C@H]3O)[C@@H](N)C[C@H]2N)[C@H](O)[C@@H](N)[C@@H]1O)C(N)=O | 131% |  |  |  | inactive | inactive | inactive |  |  | growth inhibition (GI) (Staphylococcus aureus [11]): inactive
NC[C@H]1O[C@H](O[C@H]2[C@H](O)[C@@H](O[C@H]3O[C@H](CNC(=O)CCC(=O)N[C@@H](Cc4ccc(O)cc4)C(=O)N[C@@H](CC(=O)O)C(N)=O)[C@@H](O)[C@H](N)[C@H]3O)[C@H](N)C[C@@H]2N)[C@H](O)[C@@H](O)[C@@H]1O | 5% |  |  |  | inactive | inactive | inactive | Active | Active | growth inhibition (GI) (Staphylococcus aureus [11]): inactive
NC[C@H]1O[C@H](O[C@H]2[C@H](O)[C@@H](O[C@H]3O[C@H](CNC(=O)CCC(=O)N[C@@H](Cc4ccccc4)C(=O)N[C@@H](CS)C(N)=O)[C@@H](O)[C@H](N)[C@H]3O)[C@H](N)C[C@@H]2N)[C@H](O)[C@@H](O)[C@@H]1O | 140% |  |  | 22 | inactive | inactive | inactive | Active | Active | inhibition (microRNA 21 [17]): Active; Kd (microRNA 21 [18]): 43.6 nM; cytotoxicity at 24 h, up to 5 µM [19]: 2%; Activity (MCF7 [20]): >50%; inhibition (MCF7 [21]): Active
NC[C@H]1O[C@H](O[C@H]2[C@H](O)[C@@H](O[C@H]3O[C@H](CNC(=O)CCC(=O)N[C@@H](Cc4ccc(O)cc4)C(=O)N[C@@H](CS)C(N)=O)[C@@H](O)[C@H](N)[C@H]3O)[C@H](N)C[C@@H]2N)[C@H](O)[C@@H](O)[C@@H]1O | 133% |  | 34 | 38 | inactive |  | inactive |  |  | inhibition (MCF7 [3]): Active
N=C(N)NCCC[C@H](NC(=O)[C@H](CCCNC(=N)N)NC(=O)CCC(=O)NC[C@H]1O[C@H](O[C@@H]2[C@@H](O)[C@H](O[C@H]3O[C@H](CN)[C@@H](O)[C@H](O)[C@H]3O)[C@@H](N)C[C@H]2N)[C@H](O)[C@@H](N)[C@@H]1O)C(N)=O | 137% | 25 | 29 | 30 |  |  |  | Active | Active | Activity (microRNA 21 [18]; dose 16.0 nM): Active; inhibition of growth at 64 µM (Pseudomonas aeruginosa [10]): 11%
N=C(N)NCCC[C@H](NC(=O)CCC(=O)NC[C@H]1O[C@H](O[C@@H]2[C@@H](O)[C@H](O[C@H]3O[C@H](CN)[C@@H](O)[C@H](O)[C@H]3O)[C@@H](N)C[C@H]2N)[C@H](O)[C@@H](N)[C@@H]1O)C(=O)N[C@@H](CS)C(N)=O |  | 13 | 20 | 25 |  |  | inactive |  |  | 
CN[C@@H]1[C@H](O[C@H]2[C@H](O[C@H]3[C@H](O)[C@@H](O)[C@H](N=C(N)N)[C@@H](O)[C@@H]3N=C(N)N)O[C@@H](C)[C@]2(O)C=O)O[C@@H](CO)[C@H](O)[C@H]1O | 107% |  |  |  |  |  |  |  |  | 
